# Compound activity deposited in PubChem by Broad Institute.
# ERAP1 inh = human ERAP1 aminopeptidase inhibitors, primary screen, biochemical, single point, plate reader | inhibition, % at 10.7 µM | recombinant ERAP1, Leu-AMC fluorescence, 60 min | AID 652197, 2013 | 340,000 compounds, 0.15% hits;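 active = mean replicate inhibition of at least 30%, or all replicates individually reaching that 30% level; inactive = mean below 30% and not every replicate reaching it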
# F508del corr = F508del CFTR correction, initial screen, CFBE line, single point; CFBE cells, YFP halide quenching; stimulated with forskolin plus potentiator P3; % fluorescence drop versus neutral controls; activity (quench increase), % at 7.58 µM; 350,000 compounds, 0.36% hits; AID 720511, 2013;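 active = mean added fluorescence quench of at least 8% versus neutral control, with both replicates also reaching 8%; inconclusive = only one of the mean or replicate conditions met; inactive = mean below 8% and not both replicates reaching 8%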;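 also: cells transiently co-express mutant CFTR-F508del with the halide-sensitive YFP; corrector assay measuring rescue of mutant channel to the surface after 24 h compound exposure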
# Ecoli rRNA inh = reduced GFP signal of wild-type E. coli, primary screen, bacterial rRNA inhibitor project, GFP/RFP fluorescence, OD600, single point. E. coli WT GFP vs humanized-ribosome RFP mutants, 24 h; hits give low values; DMSO median 0, no signal -100. GFP signal change (wild-type ribosome), % (test concentration not listed). 350,000 compounds, 1.6% hits. AID 720706, 2013;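 active = significant combined selectivity score with lowered wild-type GFP, culture density cut under 30%, mutant RFP and density less affected; inactive = any of these conditions unmet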
# S100A4 MyoIIA = inhibitors of S100A4-myosin IIA peptide binding, primary screen, biochemical, fluorescence polarization, TAMRA-MyoIIA peptide | Protein S100-A4 (Homo sapiens), P26447 | AID 652163, 2013 | inhibition, % at 10.7 µM | 360,000 compounds, 0.14% hits;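 active = mean inhibition of at least 70% across replicates, with every replicate also reaching that level; inconclusive = mean inhibition reaches 70% but some replicates fall short; inactive = mean inhibition below 70%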
# Target sequence (P26447 whole entry, looked up): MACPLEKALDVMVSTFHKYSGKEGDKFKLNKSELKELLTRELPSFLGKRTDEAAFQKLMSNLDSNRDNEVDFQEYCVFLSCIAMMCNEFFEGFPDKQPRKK
#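 Test system: S100A4 monomer protein. Medium: HEPES buffer with Ca2+, pH 7.2. Reagent: fluorescent myosin IIA peptide, 5 nM. Compound dosing: single-point compound testing. Timing: 5 min between mix addition and reading. Benchmarks: DMSO neutral and TFP positive wells.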
# SIRT5 inh = SIRT5 desuccinylase inhibitors, primary screen, biochemical, fluorescence imaging, single point, set 5. NAD-dependent protein deacylase sirtuin-5, mitochondrial (Homo sapiens), Q9NXA8. Purified SirT5, succinyl-peptide AMC, trypsin-coupled fluorescence. inhibition, % at 15 µM. 330,000 compounds, 1.1% hits; in the data active = inhibition above about 15%; inconclusive = no clear call, values can overlap the other calls
# Target sequence (Q9NXA8 whole entry, looked up): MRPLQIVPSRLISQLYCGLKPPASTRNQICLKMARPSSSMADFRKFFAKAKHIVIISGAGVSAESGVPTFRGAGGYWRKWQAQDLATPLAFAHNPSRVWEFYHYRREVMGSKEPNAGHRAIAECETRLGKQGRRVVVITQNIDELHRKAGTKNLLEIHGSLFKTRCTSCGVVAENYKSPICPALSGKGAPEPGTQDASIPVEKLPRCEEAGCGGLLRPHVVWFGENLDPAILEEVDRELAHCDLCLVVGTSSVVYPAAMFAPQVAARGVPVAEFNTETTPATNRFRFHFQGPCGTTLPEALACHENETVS
# Numbers stand for hits; - = inactive; ? = inconclusive; . = not tested or not shown. An excerpt weighted towards active compounds, which were near 3.1% of everything screened.
SMILES,ERAP1 inh,F508del corr,Ecoli rRNA inh,S100A4 MyoIIA,SIRT5 inh
CSc1cccc(NC(=O)c2ccco2)c1,-,.,-,-,-
COc1ccccc1OCCn1cc(/C=N/NC(=O)c2ccncc2)c2ccccc21,-,-,-28,-,-
CN(C(=O)Cn1c(Cl)nc2c1c(=O)n(C)c(=O)n2C)C1CCS(=O)(=O)C1 (stereo unspecified),82.7,-,-,-,-
Cc1cc(C)c(OCCCCN(C)C)c(Br)c1,-,-,-,-,15
O=C(COc1ccccc1)NNc1nc2ccccc2s1,-,-,-27.5,-,-
COc1cc2c(cc1Cl)C(=O)C(F)(c1ccccc1)C(=O)N2 (stereo unspecified),-,-,-28.8,-,-
Cc1cc(C(=O)N2CC=C(c3ccccc3)CC2)c2ccccc2n1,-,9.9,-,-,-
COc1ccc(OC)c(NC(=O)C2C(C(=O)O)C3(Cl)C(Cl)=C(Cl)C2(Cl)C3(Cl)Cl)c1 (stereo unspecified),-,.,-19,-,-
Cc1[nH]c2ccccc2c1/C=N/NC(=O)CNC(=O)COc1ccccc1,-,-,-,-,112.5
CC(C)Cc1ccc(C(C)C(N)=Nc2ccc(O)cc2)cc1 (stereo unspecified),-,-,-44.2,-,19.1
CCCCNC(=O)N1CCN(C/C=C/c2ccccc2)CC1,-,-,-,-,-
CCc1cccc(NC(=O)CN(c2ccc(C)cc2)S(=O)(=O)c2c(C)noc2C)c1,-,-,-31,-,-
CCN(CC)CCn1c(SCC(=O)Nc2cccc(OC)c2)nc2c(sc3ccccc32)c1=O,-,-,-21,-,-
CCOc1ccc(Cl)cc1CSc1ncn[nH]1,-,.,-22,-,-
COc1ccccc1-c1cn(CC[C@H]2CC[C@@H](NC(=O)NC(C)C)[C@H](CO)O2)nn1,-,-,-,-,-
CCC(=O)N1[C@H](CN(CC)C(C)=O)[C@@H](c2ccc(-c3ccccc3)cc2)[C@@H]1CO,.,8.9,-,.,.
C[C@@H]1CN([C@H](C)CO)C(=O)c2cccc(NS(=O)(=O)c3ccc(F)cc3)c2O[C@H]1CN(C)C(=O)Nc1ccc2c(c1)OCO2,-,-,-,-,-
O=C(NCc1ccccc1)[C@H]1[C@H](CO)[C@H]2Cn3c(cccc3=O)[C@@H]1N2C(=O)CC1CC1,-,-,-,-,-
COc1ccc(S(=O)(=O)Nc2ccc3c(c2)C(=O)N([C@H](C)CO)C[C@H](C)[C@H](CN(C)S(=O)(=O)c2ccc(F)cc2)OCCCC[C@@H](C)O3)cc1,-,-,-,-,-
COc1ccc(C(=O)C=Cc2ccc3c(c2)OCO3)cc1OC,-,-,-,-,-
CC1Cc2ccccc2N1S(=O)(=O)c1cnc(Cl)c(Br)c1 (stereo unspecified),-,-,-26.8,-,-
Cn1c(N)c(C(=O)COC(=O)c2ccc(Cl)c(S(=O)(=O)N3CCCC3)c2)c(=O)n(C)c1=O,-,-,-26,-,-
COc1ccc(NC(=O)Nc2ccc3c(c2)C(=O)N([C@H](C)CO)C[C@H](C)[C@@H](CN(C)Cc2ccc4c(c2)OCO4)O3)cc1,-,-,-,-,16
C=CCN(c1ccccc1OC)S(=O)(=O)c1cccc(C(=O)OCC(=O)c2c(N)n(C)c(=O)n(C)c2=O)c1,-,-,-19,-,-
C[C@@H]1CCCCO[C@H](CN(C)C(=O)Nc2ccc(C(F)(F)F)cc2)[C@@H](C)CN([C@@H](C)CO)C(=O)c2cc(NC(=O)Nc3ccccc3)ccc2O1,-,-,-,-,-
C[C@H](CO)N1C[C@H](C)[C@H](CN(C)Cc2ccc(C(F)(F)F)cc2)OCCCC[C@H](C)Oc2ccc(NS(=O)(=O)c3ccc(F)cc3)cc2C1=O,-,-,-,-,17.4
C/C=C/c1cnc2c(c1)C(=O)N([C@H](C)CO)C[C@H](C)[C@H](CN(C)S(=O)(=O)c1ccc(OC)cc1)O2,-,-,-,-,-
Cc1noc(C)c1S(=O)(=O)N(C)C[C@@H]1Oc2ccc(NC(=O)C3CC3)cc2CC(=O)N([C@H](C)CO)C[C@@H]1C,-,-,-,-,-
Cc1ccccc1N1C(=O)C(Cc2ccc(F)cc2)S/C1=C(\C#N)C(N)=O (stereo unspecified),-,-,-31,-,-
COc1ccc(CNC(=O)CN2C(=O)C3C4C=CC(C4)C3C2=O)cc1 (stereo unspecified),-,-,-,-,109
